# Data taken from ChEMBL document CHEMBL4339200, “Structure-based Discovery of Phenyl (3-Phenylpyrrolidin-3-yl)sulfones as Selective, Orally Active RORγt Inverse Agonists” (ACS Med Chem Lett, 2019).
# How the values were obtained:
# [1] = biological target: T1, Nuclear receptor subfamily 1 group I member 2 (Homo sapiens, UniProt O75469); test: Transactivation of PXR in human HepG2 cells; format: ADME, cell-based
# T1 sequence (O75469 whole entry): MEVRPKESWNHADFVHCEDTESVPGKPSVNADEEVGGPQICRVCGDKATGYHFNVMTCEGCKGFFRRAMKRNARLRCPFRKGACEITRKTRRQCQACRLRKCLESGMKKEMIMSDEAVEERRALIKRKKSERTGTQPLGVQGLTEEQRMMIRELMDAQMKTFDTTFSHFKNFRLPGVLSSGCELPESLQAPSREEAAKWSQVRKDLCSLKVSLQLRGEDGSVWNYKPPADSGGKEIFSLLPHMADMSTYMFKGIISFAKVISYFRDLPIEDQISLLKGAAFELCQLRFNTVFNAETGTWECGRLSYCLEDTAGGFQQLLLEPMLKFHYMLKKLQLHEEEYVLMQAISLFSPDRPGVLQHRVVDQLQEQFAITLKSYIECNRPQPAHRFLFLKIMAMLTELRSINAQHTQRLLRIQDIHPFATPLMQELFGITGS
# PXR (NR1I2) = biological target: T2, PXR (NR1I2) (Homo sapiens, UniProt O75469); test: Transactivation of PXR in human HepG2 cells relative to rifampicin; format: ADME, cell-based; details: read-out: %max
# T2 sequence (O75469 whole entry): T1 sequence (O75469 whole entry)
# [2] = biological target: T3, Oxysterols receptor LXR-alpha (Homo sapiens, UniProt Q13133); test: Agonist activity at LXRalpha (unknown origin) expressed in African green monkey CV1 cells; format: cell-based
# T3 sequence (Q13133 whole entry): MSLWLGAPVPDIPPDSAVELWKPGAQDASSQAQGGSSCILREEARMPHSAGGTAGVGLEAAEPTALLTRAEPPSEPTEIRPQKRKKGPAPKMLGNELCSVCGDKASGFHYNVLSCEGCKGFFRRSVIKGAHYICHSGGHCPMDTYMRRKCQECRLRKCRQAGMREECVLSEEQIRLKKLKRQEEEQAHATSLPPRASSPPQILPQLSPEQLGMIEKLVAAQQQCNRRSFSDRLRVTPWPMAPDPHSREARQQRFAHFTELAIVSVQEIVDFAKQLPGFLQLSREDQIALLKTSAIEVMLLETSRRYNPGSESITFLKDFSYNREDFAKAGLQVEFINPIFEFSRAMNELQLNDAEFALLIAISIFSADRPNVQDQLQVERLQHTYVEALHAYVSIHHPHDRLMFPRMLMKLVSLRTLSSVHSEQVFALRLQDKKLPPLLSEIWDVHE
# [3] = biological target: T4, Oxysterols receptor LXR-beta (Homo sapiens, UniProt P55055); test: Agonist activity at LXRbeta (unknown origin) expressed in African green monkey CV1 cells; format: cell-based
# T4 sequence (P55055 whole entry): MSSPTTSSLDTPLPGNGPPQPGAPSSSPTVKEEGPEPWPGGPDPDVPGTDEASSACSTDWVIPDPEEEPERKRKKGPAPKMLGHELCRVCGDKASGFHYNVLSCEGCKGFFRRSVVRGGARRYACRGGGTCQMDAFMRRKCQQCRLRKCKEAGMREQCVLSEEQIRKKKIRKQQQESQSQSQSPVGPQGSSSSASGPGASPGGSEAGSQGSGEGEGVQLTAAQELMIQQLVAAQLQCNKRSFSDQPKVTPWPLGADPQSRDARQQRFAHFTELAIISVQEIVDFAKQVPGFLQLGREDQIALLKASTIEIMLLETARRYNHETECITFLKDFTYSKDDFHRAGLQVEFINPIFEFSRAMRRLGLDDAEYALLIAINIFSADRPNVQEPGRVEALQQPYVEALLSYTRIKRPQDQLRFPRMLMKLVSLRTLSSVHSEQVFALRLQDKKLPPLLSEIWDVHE
# [4] = Stability in mouse liver microsomes assessed as parent compound remaining after 10 mins; format: ADME, Microsome; details: read-out: Stability
# Summary of the method: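 Rough stability screen: compound incubated with mouse liver microsomes for 10 min, reported as percentage of parent remaining.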
# [5] = Protein binding in human plasma assessed as unbound fraction; format: ADME, cell-free
# [6] = Protein binding in mouse plasma assessed as unbound fraction; format: ADME, cell-free
# [7] = biological target: T5, Oxysterols receptor LXR-alpha (Homo sapiens) (UniProt Q13133); test: Agonist activity at LXRalpha (unknown origin) expressed in African green monkey CV1 cells relative to T0901317; format: cell-based
# T5 sequence (whole entry): T3 sequence (Q13133 whole entry)
Structure (SMILES),EC50 [1],Emax (PXR (NR1I2)),EC50 [2],EC50 [3],remaining at 10 min [4],fraction unbound [5],fraction unbound [6],%max [7]
CCc1cc(S(=O)(=O)[C@@]2(c3ccc(C(F)(C(F)(F)F)C(F)(F)F)cc3)CCN(C(=O)[C@H]3CC[C@H](C(=O)O)CC3)C2)ccc1F,> 50 µM,9%,> 7.5 µM,> 7.5 µM,73%,–,–,–
CC(=O)N1CCN(C(=O)N2CC[C@@](c3ccc(C(O)(C(F)(F)F)C(F)(F)F)cc3)(S(=O)(=O)c3ccc(F)cc3)C2)CC1,–,–,> 7.5 µM,> 7.5 µM,–,–,–,–
CS(=O)(=O)N1CCC(C(=O)N2CC[C@](c3ccc(C(O)(C(F)(F)F)C(F)(F)F)cc3)(S(=O)(=O)c3ccc(F)cc3)C2)CC1,> 2.47 µM,89%,> 7.5 µM,> 7.5 µM,–,–,–,–
Cc1cc(S(=O)(=O)[C@@]2(c3ccc(C(F)(C(F)(F)F)C(F)(F)F)cc3)CCN(C(=O)[C@H]3CC[C@H](C(=O)O)CC3)C2)ccc1F,> 22.8 µM,40%,> 7.5 µM,> 7.5 µM,84%,0.017,0.029,–
COc1ccc(S(=O)(=O)[C@@]2(c3ccc(C(F)(C(F)(F)F)C(F)(F)F)cc3)CCN(C(=O)[C@H]3CC[C@H](C(=O)O)CC3)C2)cc1,> 50 µM,12%,> 7.5 µM,> 7.5 µM,98%,–,–,–
O=C(O)[C@H]1CC[C@@H](C(=O)N2CC[C@](c3ccc(C(F)(C(F)(F)F)C(F)(F)F)cc3)(S(=O)(=O)c3ccc(F)cc3)C2)CC1,–,–,> 7.5 µM,> 7.5 µM,–,–,–,–
CCc1ccc(S(=O)(=O)[C@@]2(c3ccc(C(F)(C(F)(F)F)C(F)(F)F)cc3)CCN(C(=O)[C@H]3CC[C@H](C(=O)O)CC3)C2)cc1,> 50 µM,3%,> 7.5 µM,> 7.5 µM,100%,–,–,–
Cc1ccc(S(=O)(=O)[C@@]2(c3ccc(C(F)(C(F)(F)F)C(F)(F)F)cc3)CCN(C(=O)[C@H]3CC[C@H](C(=O)O)CC3)C2)cc1,12.6 µM,29%,> 7.5 µM,> 7.5 µM,85%,0.013,0.026,–
CC(=O)N1CCN(C(=O)N2CC[C@](c3ccc(C(F)(C(F)(F)F)C(F)(F)F)cc3)(S(=O)(=O)c3ccc(F)cc3)C2)CC1,–,10%,> 7.5 µM,> 7.5 µM,68%,–,–,–
CS(=O)(=O)N1CCC(C(=O)N2CC[C@](c3ccc(C(F)(C(F)(F)F)C(F)(F)F)cc3)(S(=O)(=O)c3ccc(F)cc3)C2)CC1,> 50 µM,2%,> 7.5 µM,> 7.5 µM,69%,–,–,–
O=C(O)[C@H]1CC[C@H](C(=O)N2CC[C@](c3ccc(C(F)(C(F)(F)F)C(F)(F)F)cc3)(S(=O)(=O)c3ccccc3)C2)CC1,> 50 µM,10%,> 7.5 µM,> 7.5 µM,96%,–,–,–
O=C(O)C1CCN(C(=O)N2CC[C@](c3ccc(C(F)(C(F)(F)F)C(F)(F)F)cc3)(S(=O)(=O)c3ccc(F)cc3)C2)CC1,> 46.1 µM,23%,> 7.5 µM,> 7.5 µM,88%,–,–,–
O=C(O)[C@H]1CC[C@H](C(=O)N2CC[C@](c3ccc(C(F)(C(F)(F)F)C(F)(F)F)cc3)(S(=O)(=O)c3ccc(Cl)cc3)C2)CC1,6.44 µM,22%,> 7.5 µM,> 7.5 µM,100%,–,–,–
O=C(O)[C@H]1CC[C@H](C(=O)N2CC[C@](c3ccc(C(F)(C(F)(F)F)C(F)(F)F)cc3)(S(=O)(=O)c3ccc(F)c(C4CC4)c3)C2)CC1,> 50 µM,9%,> 7.5 µM,> 7.5 µM,74%,–,–,–

# The remaining lines, values ahead:
EC50 [1],Emax (PXR (NR1I2)),EC50 [2],EC50 [3],remaining at 10 min [4],fraction unbound [5],fraction unbound [6],%max [7],Structure (SMILES)
0.239 µM,110%,–,–,–,–,–,–,CC(O)(c1ccc(C2(S(=O)(=O)c3ccc(F)cc3)CCCC2)cc1)C(F)(F)F (racemic)
0.48 µM,100%,> 7.5 µM,> 7.5 µM,–,–,–,–,CC(=O)N1CCC(c2ccc(C(O)(C(F)(F)F)C(F)(F)F)cc2)(S(=O)(=O)c2ccc(F)cc2)C1 (racemic)
0.794 µM,99%,> 7.5 µM,> 7.5 µM,–,–,–,–,O=C(C1CCCC1)N1CCC(c2ccc(C(O)(C(F)(F)F)C(F)(F)F)cc2)(S(=O)(=O)c2ccc(F)cc2)C1 (racemic)
0.52 µM,110%,> 7.5 µM,> 7.5 µM,–,–,–,–,O=S(=O)(c1ccc(F)cc1)[C@]1(c2ccc(C(O)(C(F)(F)F)C(F)(F)F)cc2)CCNC1
–,–,> 7.5 µM,> 7.5 µM,–,–,–,–,CCNC(=O)N1CCC(c2ccc(C(O)(C(F)(F)F)C(F)(F)F)cc2)(S(=O)(=O)c2ccc(F)cc2)C1 (racemic)
0.275 µM,120%,–,–,–,–,–,–,NC(c1ccc(C2(S(=O)(=O)c3ccc(F)cc3)CCCC2)cc1)(C(F)(F)F)C(F)(F)F
0.752 µM,140%,–,–,–,–,–,–,CC(c1ccc(C2(S(=O)(=O)c3ccc(F)cc3)CCCC2)cc1)(C(F)(F)F)C(F)(F)F
1.01 µM,130%,–,–,–,–,–,–,O=S(=O)(c1ccc(F)cc1)C1(c2ccc(C(F)(C(F)(F)F)C(F)(F)F)cc2)CCCC1
0.01 µM,110%,–,–,–,–,–,–,O=S(=O)(c1ccc(F)cc1)C1(c2ccc(C(O)(C(F)(F)F)C(F)(F)F)cc2)CCCC1
0.229 µM,110%,–,–,–,–,–,–,O=S(=O)(c1ccc(F)cc1)C1(c2ccc(C(Cl)(C(F)(F)F)C(F)(F)F)cc2)CCCC1
0.434 µM,110%,2.92 µM,> 7.5 µM,–,–,–,58%,O=S(=O)(c1ccc(F)cc1)[C@@]1(c2ccc(C(O)(C(F)(F)F)C(F)(F)F)cc2)CCNC1
–,7%,> 7.5 µM,> 7.5 µM,–,–,–,–,CC(=O)N1CCC(C(=O)N2CC[C@](c3ccc(C(F)(C(F)(F)F)C(F)(F)F)cc3)(S(=O)(=O)c3ccc(F)cc3)C2)CC1
–,–,> 7.5 µM,> 7.5 µM,–,–,–,–,CC(=O)N1CCN(C(=O)N2CC[C@](c3ccc(C(O)(C(F)(F)F)C(F)(F)F)cc3)(S(=O)(=O)c3ccc(F)cc3)C2)CC1
0.048 µM,110%,–,–,–,–,–,–,CCC(O)(c1ccc(C2(S(=O)(=O)c3ccc(F)cc3)CCCC2)cc1)C(F)(F)F (racemic)
–,–,> 7.5 µM,> 7.5 µM,–,–,–,–,CC(=O)N1CCC(C(=O)N2CC[C@](c3ccc(C(O)(C(F)(F)F)C(F)(F)F)cc3)(S(=O)(=O)c3ccc(F)cc3)C2)CC1
